One block for each compound: values may come before it.
Columns and labels:
[1] = type: in vivo, human; settings: final two-compartment model
Procedure, shortened: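 Plasma semaglutide (LC–MS/MS) from 353 subjects in 9 trials with s.c. and i.v. dosing. Mixed-effects two-compartment model with first-order absorption and elimination; i.v. doses treated as a central bolus. Log-normal inter-individual variability on ka, CL, Q, Vc and Vp; (weight/85 kg) exponent on CL, Q, Vc and Vp; product strength (1, 1.34, 3, 10 mg/mL) on ka. Covariates kept at 10% alpha; CWRES >6 excluded; log-additive residual error.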

plasma albumin = settings: ref [5]; cited from earlier work
[2] = ref [6], cited from earlier work
[3] = type: in vivo, human; settings: one-compartment model, 7 multiple-dose trials, s.c.
Procedure, shortened: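 Steady-state s.c. plasma data from seven multiple-dose trials, with dose escalation 0.25 > 0.5 > 1.0 mg (one trial to 1.5 mg). One-compartment mixed-effects model parameterised as CL/F, V/F and ka, each with inter-individual variability. […] Log-additive residual error; values with CWRES >6 excluded.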

[4] = population PK model; ref [9]; cited from earlier work
[5] = cited from earlier work
[6] = s.c., trial 7 drug product strength
[7] = one-compartment model from phase 3a trials

Higher CL in subjects with type 2 diabetes compared to healthy subjects ([1]; 95% CI 9–16%): 12% | T2D effect on ka ([1]; factor, T2D vs normoglycaemia): 0.544 | Injection site effect on F ([1]; factor, thigh vs abdomen): 0.883 | Drug product strength effects on ka, 3 mg [1, 6]: 0.0526 | Drug product strength effects on ka, 10 mg [1, 6]: 0.139 | Bioavailability estimated by the final model ([1]; s.c., 95% CI 0.80–0.90): 85% | Lower bioavailability when using the thigh compared with the abdomen ([1]; s.c., 95% CI 0.84–0.92): 12% | Total volume of distribution (Vc + Vp) ([1]; typical subject with T2D, 85 kg): approximately 8 L | Absorption rate constant (ka) ([3]; 267 subjects): 0.0296 h⁻¹
Compound: CC[C@H](C)[C@H](NC(=O)[C@H](Cc1ccccc1)NC(=O)[C@H](CCC(=O)O)NC(=O)[C@H](CCCCNC(=O)COCCOCCNC(=O)COCCOCCNC(=O)CC[C@H](NC(=O)CCCCCCCCCCCCCCCCC(=O)O)C(=O)O)NC(=O)[C@H](C)NC(=O)[C@H](C)NC(=O)[C@H](CCC(N)=O)NC(=O)CNC(=O)[C@H](CCC(=O)O)NC(=O)[C@H](CC(C)C)NC(=O)[C@H](Cc1ccc(O)cc1)NC(=O)[C@H](CO)NC(=O)[C@H](CO)NC(=O)[C@@H](NC(=O)[C@H](CC(=O)O)NC(=O)[C@H](CO)NC(=O)[C@@H](NC(=O)[C@H](Cc1ccccc1)NC(=O)[C@@H](NC(=O)CNC(=O)[C@H](CCC(=O)O)NC(=O)C(C)(C)NC(=O)[C@@H](N)Cc1cnc[nH]1)[C@@H](C)O)[C@@H](C)O)C(C)C)C(=O)N[C@@H](C)C(=O)N[C@@H](Cc1c[nH]c2ccccc12)C(=O)N[C@@H](CC(C)C)C(=O)N[C@H](C(=O)N[C@@H](CCCNC(=N)N)C(=O)NCC(=O)N[C@@H](CCCNC(=N)N)C(=O)NCC(=O)O)C(C)C [semaglutide]
Central volume (Vc) ([1]; 9 trials, body weight 85 kg): 3.59 L | Peripheral volume (Vp) ([1]; 9 trials, body weight 85 kg): 4.10 L | Body weight effect on Vc and Vp ([1]; exponent of (weight/85 kg)): 0.923 | Bound to plasma albumin (plasma albumin): more than 99% | CL/F for subject with T2D and body weight of 85 kg [2, 7]: 0.0478 L/h | Total volume/F (V/F) [2, 7]: 12.2 L | Inter-individual variability in clearance ([2]; phase 3 analysis, CV): 12.9% | Apparent clearance (CL/F), healthy volunteer with body weight of 85 kg [3]: 0.0415 L/h

Compound: dulaglutide
Greater CL compared to semaglutide [4]: approximately 50% | Interindividual variability, coefficient of variation (CV) for CL [4]: 40.5% | Lower volume of distribution compared to semaglutide [4]: 20% | Slower absorption compared to semaglutide [4]: approximately threefold

Compound: liraglutide
Elimination compared with semaglutide ([5]; population PK model, ref [10]): much faster elimination | Bioavailability after administration in the thigh versus the abdomen ([5]; ref [16]): slightly lower

Reference: article PMC6437231 (Diabetes Therapy, 2019)
